# Experimental data gathered from unrelated publications.
# Protocols differ between the studies behind these lines.
# Effect on: cell growth or viability
SMILES,cell line,method,time,IC50
CN(C)CC[C@@H](c1ccc(Cl)cc1)c1ccccn1,CAL-27,,72 h,> 20 µM
COc1cc(-c2ncn(/C=C\C(=O)OC(C)C)n2)cc(C(F)(F)F)c1,F-36P,,72 h,0.063 µM
Cc1ccc(C(=O)Nc2ccc(Oc3cc4cnn(C)c4cc3-c3cn[nH]c3)c(F)c2)c(=O)n1-c1ccc(F)cc1,NCI-H1993,ATP luminescence,,0.076 µM
S=C(NN=Cc1ccc(Cl)s1)Nc1ccccc1,CRFK,,,10.1 µM
O=C(Nc1nnnn1C1CCCCC1)c1ccc2ccccc2c1,MCF-10A,,48 h,81 µM
CNC(=O)c1ccc(N2C(=S)N(c3cnc(C#N)c(C(F)(F)F)c3)C(=O)C23CCC3)cc1F,VCaP,ATP luminescence,6 days,0.39 µM
CCN(CC)CCOC(=O)C1(c2ccc([N+](=O)[O-])cc2)CCCC1,CAL-27,,72 h,> 20 µM
CC(=O)O[C@@]12CO[C@@H]1C[C@H](O)[C@@]1(C)C(=O)[C@H](O)C3=C(C)[C@@H](OC(=O)[C@H](O)[C@@H](NC(=O)OC(C)(C)C)c4ccccc4)C[C@@](O)([C@@H](OC(=O)c4ccccc4)[C@H]21)C3(C)C,4T1,CCK-8,72 h,0.118 µM
CCOc1ccc(-c2cnc3c(n2)CCCC3)cc1,MCF-10A,,48 h,> 50 µM
C[C@H]1[C@@H](O)O[C@@H]2O[C@@]3(C)CC[C@H]4[C@H](C)CC[C@@H]1[C@@]24OO3,MCF-10A,CCK-8,48 h,44.4 µM
COc1cccc2c1C(=O)c1c(O)c3c(c(O)c1C2=O)C[C@@](O)(C(=O)CO)C[C@@H]3O[C@H]1C[C@H](N)[C@H](O)[C@H](C)O1,MCF-10A,,48 h,1.2 µM
CC(C)c1cc(-c2n[nH]c(=O)n2-c2ccc3c(ccn3C)c2)c(O)cc1O,MDA-MB-415,imaging,24 h,0.024 µM
CCCCOc1cccc(-c2cnc3c(n2)CCCC3)c1,MCF-10A,,48 h,> 50 µM
Clc1ccc(N2CCN(Cc3c[nH]c4ncccc34)CC2)cc1,CAL-27,,72 h,> 20 µM
COc1nc(SC)nc(OC)c1C(=O)/C=C/[c-]1cccc1.[Fe+2].c1cc[cH-]c1,4T1,MTT,72 h,214 µM
COc1cc(Nc2nccc(-c3cnn4nc(OC)ccc34)n2)cc(C(F)(F)F)c1,OVK18,ATP luminescence,,0.41 µM
CC(C)c1cccc(C(C)C)c1N1CCN(c2c(C(C)C)cccc2C(C)C)C1=[Se],HCT-15,MTT,72 h,15.8 µM
O=C(c1cc(Cl)c(Cl)[nH]1)c1c(O)ccc(C(c2csc(-c3ccccc3O)n2)c2ccc(O)c(C(=O)c3cc(Cl)c(Cl)[nH]3)c2O)c1O,MDCK,MTT,72 h,67 µg/mL
c1ccc(-c2cccc(-c3cnc4c(n3)CCCC4)c2)cc1,MCF-10A,,48 h,> 50 µM
COc1ccc2c(c1OC)C(=O)O[C@@H]2[C@H]1c2c(cc3c(c2OC)OCO3)CCN1C,CAL-27,,72 h,17 µM
O=C(c1cc(Cl)c(Cl)[nH]1)c1c(O)ccc(Cc2ccc(O)c(C(=O)c3cc(Cl)c(Cl)[nH]3)c2O)c1O,MDCK,MTT,72 h,25 µg/mL
COc1cc2nc(N3CCN(C(=O)c4ccco4)[C@H]4CCCC[C@H]43)nc(N)c2cc1OC (racemic),CAL-27,,72 h,13.3 µM
O=C(O)c1cc(/N=N/c2ccc(S(=O)(=O)Nc3ccccn3)cc2)ccc1O,VCaP,CCK-8,72 h,> 30 µM
CC(C)C[C@H](NC(=O)[C@H](Cc1ccccc1)NC(=O)c1cnccn1)B(O)O,SCLC-21H,ATP luminescence,,0.011 µM
c1ccc(-c2cnc3c(n2)CCCC3)cc1,MCF-10A,,48 h,> 50 µM
COc1ccc(CCN(C)CCc2ccc(OC)c(OC)c2)cc1OC,CAL-27,,72 h,> 20 µM
CCCCc1cccc(-c2cnc3c(n2)CCCC3)c1,MCF-10A,,48 h,> 50 µM
NCCc1ccc(O)c(O)c1,CAL-27,,72 h,> 20 µM
Cc1cn([C@H]2C[C@H](N=[N+]=[N-])[C@@H](CO)O2)c(=O)[nH]c1=O,VCaP,CCK-8,72 h,> 30 µM
O=C1Nc2ccc(Cl)cc2[C@@](C#CC2CC2)(C(F)(F)F)O1,CAL-27,,72 h,> 20 µM
O=C1CCCCC1C1C2C=CC=CC1/C(=C/c1ccccc1)C2 (stereo not shown),K562,flow cytometry,,0.059 µM
